One experiment has as its system Enterococcus faecium. As to the kind of experiment: Antimicrobial activity against vancomycin resistant Enterococcus faecium. Format: functional. The method in brief: (§1)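 Broth microdilution: MRSA or VREF grown overnight at 37 °C in GYT medium (0.1% glucose, 0.25% yeast extract, 0.5% tryptone), adjusted to OD 0.04–0.06, then diluted 1:10. Test materials serially diluted 1:2, incubated 16–18 h at 37 °C. Vancomycin (MRSA) or penicillin G (VREF) as positive controls, DMSO as negative control. MIC read from OD600.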

The subject of the next experiment is Staphylococcus aureus. As to the kind of experiment: Antimicrobial activity against methicillin-resistant Staphylococcus aureus. Format: functional. In short, it runs like this:
as §1

The nature of experiment [1]: Cytotoxicity against human […] cell after 72 hrs by MTS assay. Format: functional, cell-based. In short, it runs like this: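 HCT-116 colon carcinoma cells were preincubated overnight at 37 °C in 5% CO2/air. Test materials were serially diluted 1:4, with etoposide as positive control and DMSO as negative control. After 72 h, viability was read as MTS reduction to formazan at 490 nm. IC50 was calculated from the curves.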
In general terms: Tetrazolium dyes change colour on reduction, which living cells bring about.

Converted amounts (≈) assume the structure as drawn.

In general, MIC refers to the lowest concentration found to suppress growth. The low end stands for inhibition by little substance, the high end for a need for much substance. Broadly, the IC50 is the concentration that inhibits the measured activity by half. A low value points to greater potency in that assay.

As for `C=C1CC[C@H](Cl)C(C)(C)[C@@H]1C[C@@]12OC(C)(C)[C@H](Cl)C=C1C(=O)c1c(cc(O)c(C)c1O)C2=O`, the MIC against Enterococcus faecium and in the experiment on Staphylococcus aureus was 1.95 mg/L (≈ 3.95 µM) in each case.
In experiment [1], `C=C1CC[C@H](Cl)C(C)(C)[C@@H]1C[C@@]12OC(C)(C)[C@H](Cl)C[C@]1(Cl)C(=O)c1c(cc(O)c(C)c1O)C2=O` displayed a half-inhibitory concentration (IC50) of 1.84 mg/L (≈ 3.47 µM). In addition, the MIC in the experiment with Enterococcus faecium amounted to 3.9 mg/L (≈ 7.36 µM); against Staphylococcus aureus it was 1.9 mg/L (≈ 3.59 µM).
The like results for `Cc1c(O)cc2c(c1O)C(=O)[C@H]1C[C@@H](Cl)C(C)(C)O[C@@]1(C[C@H]1C(C)(C)[C@@H](Cl)CC[C@]1(C)O)C2=O` were, in that order, 2.4 mg/L (≈ 4.67 µM), 3.9 mg/L (≈ 7.6 µM) and 1.95 mg/L (≈ 3.8 µM).
The like results for `Cc1c(O)cc2c(c1O)C(=O)C1=C[C@@H](Cl)C(C)(C)O[C@@]1(C[C@H]1C(C)(C)[C@@H](Cl)CC[C@]1(C)O)C2=O` were, in that order, 0.97 mg/L (≈ 1.9 µM), 15.6 mg/L (≈ 30.5 µM) and 15.6 mg/L (≈ 30.5 µM).

For the origin of these results see ChEMBL document CHEMBL1158787, “Antibiotic terpenoid chloro-dihydroquinones from a new marine actinomycete” (J Nat Prod, 2005).
